Source: ChEMBL document CHEMBL4513216, “Probing the Open Global Health Chemical Diversity Library for Multistage-Active Starting Points for Next-Generation Antimalarials” (ACS Infect Dis, 2020)

Experiment: Toxicity liver stage against HepG2, at 10uM
Format: cell-based
Set-up: test concentration 10 uM, cell line HepG2-A16-CD81EGFP
Conditions: human, HepG2-A16-CD81EGFP cells; read-out: INHIBITION
Procedure, shortened: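 Uninfected HepG2-A16-CD81EGFP cells, 3 × 10^3 per well, 1536-well, plated on prespotted compound at 10 μM final, parasite-free screening media added to match infected plates; puromycin 10 μM positive, DMSO 0.5% negative; run in parallel with 48 h PbLuc assay at 37 °C, 5% CO2; viability by CellTiter-Glo luminescence, normalized to controls.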

Compound	cytotoxicity at 10 µM
COc1ccc(Cl)cc1C(=O)NCc1cnn(C)c1C	6.81%
CCC(CC)C(=O)N1CCN(Cc2nc3ccccc3c(=O)[nH]2)CC1	-17.6%
CN(Cc1ccccc1C(F)(F)F)C(C(N)=O)c1ccccc1 (stereo not drawn)	13.2%
COC(=O)c1ccc(NC(=O)CCNCc2ccco2)cc1	-3.64%
O=S(=O)(Cc1ccccc1)NC[C@H]1Cn2ccnc2CO1	6.88%
CC1=Nc2c(c(=O)[nH]n2C2CCCCC2)C(c2ccc(C(=O)O)cc2)S1 (stereo not drawn)	-7.92%
Cc1nc(C(=O)N2CCN(S(=O)(=O)N(C)C)CC2)c(-c2ccccc2)s1	3.67%
CC(C)Oc1ccc(C(=O)N2CCCSCC2CN(C)C)cc1 (stereo not drawn)	9.9%
Cc1ccc(S(=O)(=O)N2CCC(S(C)(=O)=O)CC2)cc1C	2.59%
O=C(Nc1cccnc1)c1nn(C2CCS(=O)(=O)C2)c2c1CCCC2 (stereo not drawn)	7.41%
COc1ccc(C2CC(=O)Nc3nc(N4CCOCC4)sc32)c(OC)c1 (stereo not drawn)	53.8%
CN(C)CC1CSCCCN1C(=O)c1ccc(C(C)(C)C)cc1 (stereo not drawn)	6.25%
Cn1ncc(C(=O)N2CCN(C(=O)c3ccco3)CC2)c1Cl	2.88%
Cc1ccc(C)c(NC(=O)c2n[nH]c(-n3cnnc3)n2)c1	3.43%
Cc1cncc(C2CCN(Cc3cnc(C)nc3)CC2)n1	5.38%
Cn1ccc(C(=O)N2CCCC2c2[nH]ncc2C(N)=O)n1 (stereo not drawn)	15.3%
NC(=O)CN1CCCCC1c1nc(N)ncc1-c1cccc(F)c1 (stereo not drawn)	-13.5%
Cc1cc(N(C)C)nc(C2(C)CCCN2C(=O)c2ccn(C)n2)n1 (stereo not drawn)	-1.06%
O=C(N1CCCCC1)N1CCCC1c1nnc2n1CCNC2 (stereo not drawn)	13.6%
Cc1cc(C2CCCN2Cc2nc(-c3ccco3)no2)on1 (stereo not drawn)	7.53%
CC1COc2ccccc2N1C(=O)c1cscn1 (stereo not drawn)	11.5%

Compound	cytotoxicity at 10 µM
COc1ccc(CNC(C)c2cnn(C)c2)cc1OC1CCCC1 (stereo not drawn)	-0.734%
Cc1nc(CN2CCCN(CC(=O)N(C)CCC#N)CC2)no1	6.28%
COCc1cccc(NCc2cccnc2)c1	4.16%
CCc1nc(CN(C)C2CCN(Cc3ccc(Cl)s3)C2)no1 (stereo not drawn)	9.41%
O=C(c1cn(-c2ccccc2C(F)(F)F)nn1)N1CCSCC1	-0.111%
CC(NC(=O)NCCCn1cccn1)c1ccncc1 (stereo not drawn)	15.3%
CC(C)CCN1CCN(C(=O)c2cccnc2-n2cncn2)CC1	6.37%
O=C(NCC1CCN(c2ccncc2)CC1)C(O)c1ccccc1 (stereo not drawn)	8.15%
Cc1cccc(N2CCC(NCc3cnc(C4CCC4)s3)CC2)n1	6.08%
CC(C)=CCN1CCN(C(C)c2cccnc2)CC1 (stereo not drawn)	-2.65%
COCCN(CCOC)c1ncccc1Cl	3.94%
Cc1cc(S(=O)(=O)NCC(C)(O)CN(C)C)c(F)cc1F (stereo not drawn)	10%
CCC(C)(COc1ncccc1Cl)NCC(=O)Nc1ccc(Br)cn1 (stereo not drawn)	-2.89%
CC(C)n1cnnc1C1CCCN(S(=O)(=O)c2c[nH]cn2)C1 (stereo not drawn)	-6.6%
Cc1cnn(C2CN(CC(O)Cn3cccn3)C2)c1 (stereo not drawn)	9.12%
Cc1ccc(C)n1-c1c(C(=O)NCC(c2ccsc2)N(C)C)cnn1C (stereo not drawn)	17.1%
COc1ccc(C(C)NCc2cnnn2C)cc1F (stereo not drawn)	-9.72%
CCN1Cc2ccccc2CC2(CCN(C(=O)N(C)C)CC2)C1=O	8.3%
Cc1occc1C(=O)N1CCC2(CCC2NC(=O)c2ccn(C)c2)CC1 (stereo not drawn)	-1.75%
Cc1ccc(CN2CC[C@H]3OCC[C@@H](c4nc(C)no4)[C@H]3C2)cc1	-6.95%
COc1ccc(CN(CC2CCCO2)C(=O)CN2CCOC2=O)cc1 (stereo not drawn)	-1.39%

Compound	cytotoxicity at 10 µM
CCc1nc(C)c(CC(=O)N2CCC3(CC2)OCCCC3O)c(=O)[nH]1 (stereo not drawn)	9.16%
O=C(NCc1nnc2n1CCCC2)c1cn(-c2ccccc2)nn1	-2.12%
CCc1[nH]c2ccc(CNC(=O)c3cnc(N)nc3C)cc2c1C	-3.56%
CC(C)=CCN1C[C@@H]2CN(C(=O)c3ccc(CO)cc3)C[C@]2(C(=O)O)C1	2.21%
Cc1cc(C)c2c(NCC3(O)CCCCC3)ncnc2n1	-7.13%
Cc1ccc(CSc2nc(N)cc(NCCC(=O)N3CCCC3)n2)cc1	1.87%
CN(Cc1ccsc1)Cc1nc(-c2ccncc2)no1	1.93%
CN(C)CC1(O)CCN(C(=O)c2ccc(-n3cccn3)cc2Cl)C1 (stereo not drawn)	-0.662%
CC(NS(C)(=O)=O)C(=O)N(C)Cc1cnn(-c2ccc(F)cc2)c1 (stereo not drawn)	-7.94%
CCOCCN1CCC=C(C2c3nc[nH]c3CCN2C(C)=O)C1 (stereo not drawn)	-3.67%
CSCC[C@@H](CO)Nc1ccc(-c2nc(-c3ccccc3C)no2)cn1	3.77%
COc1ccc(-c2nc3c([nH]2)CCNC3C(=O)O)c2ccc(C)nc12 (stereo not drawn)	0.562%
c1ccc(C2CCCN2C2CSCCSC2)nc1 (stereo not drawn)	-3.77%
CCC(Nc1cccc(OC)c1)C(=O)NCc1nc(C)cc(=O)[nH]1 (stereo not drawn)	4.91%
CC(C)CN1CCCn2nc(CNC(=O)OCc3ccccc3)cc2C1	1.04%
CNC(=O)C1CC(=O)N(c2cccc(F)c2)C1 (stereo not drawn)	4.61%
O=C(O)CC[C@@H]1CN(c2ccncc2)CC[C@@H]1N1CCOCC1	0.0482%
CC(Cn1cccn1)n1cnc2cccc(Cl)c2c1=O (stereo not drawn)	-5.41%
CN(C)CC1(O)CCN(S(=O)(=O)c2ccc(F)cc2)C1 (stereo not drawn)	-3.09%
Cc1csc2c(=O)n3c(nc12)CCN(C(=O)c1cccnc1)CC3	-2.09%
O=C(NC(Cc1ccsc1)c1nccs1)C1CCOCC1 (stereo not drawn)	1.9%

Compound	cytotoxicity at 10 µM
Cc1cc(CN2CCN(C(=O)NC(C)Cn3ccnc3)CC2)on1 (stereo not drawn)	-7.42%
CC(NC(=O)NCc1ccoc1)c1ccc2c(c1)CCC(=O)N2 (stereo not drawn)	-1.12%
OCCn1cc(CN2CCN(CCOc3ccccc3F)CC2)cn1	-5.72%
CCc1nc(C2CCCN(C(=O)c3cccc4c3ccn4C)C2)no1 (stereo not drawn)	-14.4%
Cn1cnc2c1CCN(Cc1ccc(C(=O)N3CCCC3)cc1)C2	-8.62%
COc1ccsc1C(=O)N1CCCC(n2nc(C)nc2C)C1 (stereo not drawn)	-3.69%
Cc1cccc(C2(CNC(=O)CCN3C(=O)CCC3=O)CCCC2)c1	-7.59%
Cc1cc(C2CCCN(CCCNS(C)(=O)=O)C2)n[nH]1 (stereo not drawn)	-5.2%
c1ccc(Cn2cncn2)c(CNCC2CNc3ccnn3C2)c1 (stereo not drawn)	-3.61%
CCn1cnnc1CNC(=O)N(C)Cc1ccc(F)c(F)c1	-11.4%
Cc1ccccc1CN1CCCN(C2CCOC2=O)CC1 (stereo not drawn)	-3.09%
Cc1ccc(-c2nc(CN3CCn4c(nnc4C4CC4)C3)cs2)o1	-0.215%
Cc1sc2c(C3CCCNC3)nc(Nc3cccc(F)c3)n2c1C (stereo not drawn)	1.24%
CNC(=O)COC1COC2(CCN(c3cnccn3)CC2)C1 (stereo not drawn)	-8.44%
CN(C)CCN1CCCC12CCCN(Cc1ccco1)C2 (stereo not drawn)	10.3%
O=S(=O)(NC1CCC12CCN(CC1CCOCC1)CC2)c1ccccc1 (stereo not drawn)	-1.34%
Cc1oncc1C(=O)NCc1cc(=O)n2c(n1)CN(CC1CC1)CCC2	-4.5%
CN1CCN(Cc2cn3c(n2)CNCC3)CC1	7.85%
Cc1ccc(N2CCC3(CCN(C(=O)c4ccsc4)C3)CC2)nn1	-0.0395%
CCN1CCN(c2nc3cn(-c4cnn(CC)c4)c(=O)c-3c[nH]2)CC1	4.01%
